PubChem BioAssay AID449763 (Sanford-Burnham Center for Chemical Genomics, 2010)
The whole screen tested about 330,000 compounds, of which about 1,100 (0.33%) were called active. The full list was thinned out, with actives kept by preference. Values without a mark were called inactive.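 How the source made its calls: active means at 10 µM dose, activation of 40% or more, normalized to positive control; inactive means the rest.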

Experiment: PERK-eIF2a-CHOP pathway stimulators – cell-based, CHO-CHOP luciferase reporter, luminescence, uHTS, primary screen (AID 449763);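 further: 100% = tunicamycin at 10 µg/mL and 0% = DMSO alone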
Conditions: UPR activation, at 10 µM, stronger effect = higher value, percent of tunicamycin response over DMSO baseline
How it was run: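 Dosing – one dose, 10 µM in 0.5% DMSO · System – CHO-CHOP cells, stable luciferase reporter of PERK-eIF2a-CHOP signalling · Input – 500 cells/well · Control set – tunicamycin 10 µg/mL final as positive, DMSO-only wells as negative · Timing – 6 h compound treatment, 37 °C · Measure – % activation vs tunicamycin · Technique – luminescence read with Steady-Glo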

Row | SMILES | activation
1 | COc1ccc(-c2cc(-c3ccc(N)cc3)nc(N)c2C#N)cc1OC | -0.472%
2 | Cc1cc(C)nc(S/C=C/C(=O)c2ccccc2)n1 | 64.1% (active)
3 | COC(=O)c1c(NC(=O)CCN2CCOCC2)sc2c1CCCC2 | 0.577%
4 | Cc1ccc(NC(=O)c2cccs2)cc1S(=O)(=O)N(C)C | 1.35%
5 | CCCc1cc(=S)n2c([nH]c3ccccc32)c1C#N | 54.1% (active)
6 | CCN(c1ccc(NC(=O)COC(=O)CCc2nc3ccccc3n2-c2ccccc2)cc1)C(C)C | -1.22%
7 | O=C(COC(=O)CN1C(=O)C2CCCCC2C1=O)Nc1ccc(F)c(F)c1F (stereo unspecified) | 1.69%
8 | C=CCOc1ccc(/C=C2/C(=O)ON=C2C)cc1OCC | 0.964%
9 | CC(=O)Nc1ccc(Nc2ncnc3c2nnn3Cc2ccccc2Cl)cc1 | -0.872%
10 | Cc1cccc(NC(=O)CSC(N)=O)c1C | -0.357%
11 | O=S(=O)(c1ccc(SCc2ccc(Br)cc2)nc1)N1CCOCC1 | 0.334%
12 | COc1ccc(/C=N/Nc2cc(N3CCOCC3)nc(C)n2)c(OC)c1 | 8.25%
13 | COc1ccc(NC2CC(=O)N(C)C2=O)cc1 (stereo unspecified) | -2.21%
14 | Nc1ccccc1SC(C[N+](=O)[O-])c1ccccc1 (stereo unspecified) | 181% (active)
15 | CC(C)(C)Nc1nc(-c2ccccn2)nc2ccccc12 | 61.4% (active)
16 | O=C1/C(=C/c2ccc(F)cc2)SC(=S)N1NS(=O)(=O)c1ccccc1 | 0.174%
17 | Cc1ccc(CN2CCN(c3ncccn3)CC2)c(C)c1 | 0.144%
18 | C1=C(N2CCOCC2)/C(=C/c2nc3ccccc3[nH]2)CC1 | -3.2%
19 | CCCCCCC(=O)N(O)C1CC(=O)N(c2ccccc2)C1=O (stereo unspecified) | 1.5%
20 | CC(=O)Nc1ccc(S(=O)(=O)Nc2ccc(N3CCCCC3)cc2)cc1 | 4.38%
21 | COc1ccc(C(=O)Nc2cc(S(=O)(=O)N3CCCC3)ccc2Cl)cc1 | 0.727%
22 | O=C(CSCc1ccccc1)Nc1ccccc1 | 2.11%
23 | COc1ccccc1OCCCCCCN1CCN(C)CC1 | -0.245%

Row | SMILES | activation
24 | Oc1c(CN2CCCC2)cc(COCc2ccccc2)c2cccnc12 | 37.6%
25 | Cc1c(NC(=O)CSc2cccc3cccnc23)c(=O)n(-c2ccccc2)n1C | 163% (active)
26 | COC(=O)[C@]1(C)N[C@H](CN(C)C(=O)c2ccc(C(C)(C)C)cc2)[C@@H]2C(=O)N(C)C(=O)[C@@H]21 | 2.43%
27 | COc1ccc(-c2ccc(Nc3ccc(S(=O)(=O)N4CCCC4)cc3)nn2)cc1OC | 3.88%
28 | c1ccc(-c2ccc(OCCN3CCOCC3)cc2)cc1 | 5.5%
29 | Cc1cccc(C)c1NC(=O)C(c1ccccc1)N1CC(=O)Nc2ccccc21 (stereo unspecified) | -0.493%
30 | Cc1ccccc1CN(c1ccc(C(=O)NCC2CCCO2)cc1)S(C)(=O)=O (stereo unspecified) | -1.43%
31 | CCN(C(=O)CSc1nc(N)cc(=O)[nH]1)C1CCS(=O)(=O)C1 (stereo unspecified) | 1.25%
32 | CC(=O)c1sc(N/N=C\c2ccc(C)cc2)nc1C | 5.8%
33 | Cc1cc2c(cc1S(=O)(=O)NCc1ccc(Cl)cc1)OCC(=O)N2 | -0.754%
34 | COCc1ccc(C(=O)N2CCc3c([nH]c4ccccc34)C2c2ccccn2)s1 (stereo unspecified) | -0.769%
35 | C/C(=N\NC(=O)c1cccc(N2CCCC2=O)c1)c1ccc(N)cc1 | 1.34%
36 | CC(C)CNS(=O)(=O)c1ccc(CCC(=O)NCc2ccc(Cl)cc2)cc1 | 0.956%
37 | COc1cccc(CNC(=O)c2cccnc2Sc2ccc(Cl)cc2)c1 | 0.384%
38 | O=C(NC1CCN(Cc2ccccc2)CC1)c1ccc(Oc2cc(Cl)cc(Cl)c2)o1 | 0.679%
39 | CN(CC(=O)NC1CCN(Cc2ccccc2)CC1)S(=O)(=O)c1ccc(Cl)s1 | -1.76%
40 | CC1CN(C(=O)c2ccc([N+](=O)[O-])s2)CC(C)O1 (stereo unspecified) | 1.2%
41 | CC1CC2=C(CC1/C=N/NC(N)=S)C(C)(C)CCC2 (stereo unspecified) | 67.6% (active)
42 | O=C(NCCCn1ccnc1)C(=O)c1cn(CC(=O)N2CCCCCC2)c2ccccc12 | 1.32%
43 | COc1ccc(OC)c(NC(=O)CSc2nc(-c3ccccc3)cc(=O)[nH]2)c1 | 4.07%
44 | Cc1ccc(C(C[N+](=O)[O-])c2c(C)cc3ccccn23)cc1 (stereo unspecified) | -0.989%
45 | Cc1cccc(Nc2nc3c(S(=O)(=O)c4ccccc4)nnn3c3ccccc23)c1C | 145% (active)
46 | COc1cccc(/C=N/NC(=O)CNC(=O)c2ccc(S(=O)(=O)N3CCOCC3)cc2)c1OC | 3.45%

Row | SMILES | activation
47 | CCc1ccc2c(c1)C1(NN=C(c3ccccc3)S1)C(=O)N2 (stereo unspecified) | 135% (active)
48 | CCc1noc(C)c1C(=O)NNC(=O)c1ccc(F)cc1 | -0.408%
49 | CN(C)Cc1c(C#N)c2ccccc2n1C | -0.172%
50 | CCn1c(/C=C/c2ccc([N+](=O)[O-])o2)nc2ccccc2c1=O | 71.3% (active)
51 | COc1ccc(-n2cc(CNC3CCOCC3)c(-c3cccc(F)c3)n2)cc1 | 0.961%
52 | Cc1cc(C)nc(SCC(=O)N(C)C)n1 | -0.00178%
53 | CCCc1nn(C)c2c(=O)[nH]c(-c3cc(S(N)(=O)=O)ccc3OCC)nc12 | 0.336%
54 | CCOc1ccc2nc(Cl)c(C3CC(c4ccccc4)=NN3C(=O)c3cccs3)cc2c1 (stereo unspecified) | 85.3% (active)
55 | COCCOC(=O)c1c(C)oc2cc(Br)c(OCC(N)=O)cc12 | 0.018%
56 | O=C(CSc1nc2ncccc2[nH]1)Nc1ccc2c(c1)OCCO2 | 0.487%
57 | CC(=O)c1ccc(NC(=O)c2ccc(-n3cncn3)c([N+](=O)[O-])c2)cc1 | 2.02%
58 | COc1ccccc1CNS(=O)(=O)c1cc2c3c(c1)CCC(=O)N3CCC2 | 2.93%
59 | O=C1CCN(C(=O)Nc2ccccc2)N1 | -2.23%
60 | CCCOC1CCCN(Cc2cn(C)nc2-c2ccccc2F)C1 (stereo unspecified) | 44.6% (active)
61 | CCc1ccc(CNC(=O)C2CCCN(c3nc4ccccc4o3)C2)cc1 (stereo unspecified) | -2.13%
62 | Cn1cccc1/C=N/NC(=O)c1ccc(OC(F)(F)C(F)F)cc1 | 2.77%
63 | COc1ccc(NC(=O)c2nc(-n3nc(C)cc3C)ccc2Cl)cc1Cl | -0.184%
64 | COc1cc(N=Cc2c(O)c3ccccc3oc2=O)c(OC)cc1Cl | 3.5%
65 | O=C1Nc2ccc(Br)cc2/C1=N/N=C/C1=C(N2CCOCC2)C(=C\c2ccccc2)/CC1 | 46.3% (active)
66 | CCOC(=O)CN(C(=O)CN1CCOCC1)c1ccc(Br)cc1 | -1.27%
67 | CSc1nc(-c2ccccc2)nc(C(Cl)Cl)n1 | 46.2% (active)
68 | COc1ccccc1/C=N\Nc1cc(C)nc(-n2nc(C)cc2C)n1 | 80.6% (active)
69 | COc1ccc(C2=NN(C(=O)c3ccccc3C(=O)O)C(c3ccccc3O)C2)cc1 (stereo unspecified) | 4.22%

Row | SMILES | activation
70 | CC(=O)Nc1ccc(NC(=O)COC(=O)c2ccccc2C(=O)c2ccccc2)cc1 | 1.65%
71 | Cc1ccc2cc3cc(C(=O)N4CCCCCC4)oc3nc2c1 | 0.396%
72 | COc1ccc(/C=N/N=C2/C(=O)Nc3ccccc32)cc1O | 10.4%
73 | CC(CCn1cccn1)NC(=O)CCc1nnc(CCc2ccccc2)o1 (stereo unspecified) | -1.47%
74 | O=C(N/N=C/c1ccc(O)c(O)c1)C1c2ccccc2Oc2ccccc21 | 3.18%
75 | CCOC(=O)c1ccc(NC(=O)c2nc[nH]c2C(=O)N[C@@H](CCCCNC(=O)OC(C)(C)C)C(=O)OC(C)(C)C)cc1 | 2.33%
76 | CCN(C(=O)COC(=O)/C=C/c1nc2ccccc2s1)C1CCS(=O)(=O)C1 (stereo unspecified) | 0.0282%
77 | COc1ccc(C(=O)NCC(=O)N/N=C/c2ccc([N+](=O)[O-])o2)cc1OC | 113% (active)
78 | Cn1cc(CN2CCCC(CO)C2)c(-c2ccc(Oc3ccccc3)cc2)n1 (stereo unspecified) | -1.18%
79 | CCN(CC(=O)Nc1cccc(S(=O)(=O)N2CCCCC2)c1)Cc1ccccc1 | -0.441%
80 | COc1ccccc1P(=O)(c1ccccc1)c1ccccc1NC(C)=O (stereo unspecified) | -0.343%
81 | CCOC(=O)CCc1c(C)c(C#N)c2[nH]c3ccccc3n2c1=O | -1.06%
82 | Cc1cc(C)n(-c2ccc(NC(=O)C3CCCCN3C(=O)c3cccs3)cc2)n1 (stereo unspecified) | -0.0869%
83 | CC(C)(C)C(=O)OCc1nc(-c2ccc(O)c(O)c2)cs1 | 170% (active)
84 | COc1ccccc1-n1c(SCC(=O)O)nc2sc3c(c2c1=O)CCC3 | 1.38%
85 | CCOc1cc(NS(=O)(=O)c2ccc(OC)cc2)c(OCC)cc1NC(C)=O | 1.17%
86 | CCn1nc(C)c(CNC(=O)C2CCC(=O)N(Cc3cccc(F)c3)C2)c1C (stereo unspecified) | 0.585%
87 | O=C(N/N=C/c1cc2c(cc1Br)OCO2)C1COc2ccccc2O1 (stereo unspecified) | 8.62%
88 | CN1CCNC(=O)C1CC(=O)N1CC=C(c2ccc(F)cc2)CC1 (stereo unspecified) | -1.29%
89 | NC(=O)C1CCN(C(=O)COc2ccc3c4c(c(=O)oc3c2)CCC4)CC1 | 1.77%
90 | COc1ccc(CN2CN(C(C)C)CSC2=S)cc1 | 0.456%
91 | Cn1c(-c2ccc(C(F)(F)F)cc2)cc2onc(-c3ccccc3)c2c1=O | 5.2%
